A word on the inhibition: it is the drop in the measured response relative to a control, in per cent. Lower therefore signals a response near the control. By IC50 is commonly meant the concentration needed to halve the response being measured. The low end stands for greater potency in that assay, the high end for weaker potency in that assay.

Experiment [1] deals with T1, Prostaglandin E synthase (Homo sapiens) (UniProt O14684).
T1 sequence (whole entry): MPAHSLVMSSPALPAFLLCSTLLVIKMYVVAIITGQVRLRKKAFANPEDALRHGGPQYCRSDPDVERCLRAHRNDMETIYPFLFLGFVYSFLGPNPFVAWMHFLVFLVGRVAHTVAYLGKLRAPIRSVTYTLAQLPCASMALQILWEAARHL
Description: Inhibition of mPGES-1 in microsomes isolated from IL-1beta-stimulated human A549 cells at 10 uM using PGH2 as substrate preincubated for 15 mins followed by substrate addition measured after 1 min by RP-HPLC method relative to control. Format: cell-free. A digest of the protocol: (§1)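 mPGES-1 source: microsomes of A549 cells stimulated 48 h with IL-1β (1 ng/ml), sonicated, spun 10,000×g 10 min then 174,000×g 1 h at 4 °C. Diluted in 0.1 M potassium phosphate pH 7.4 with 2.5 mM glutathione. Compound or DMSO vehicle added 15 min at 4 °C, then 20 µM PGH2 for 1 min at 4 °C. Stopped with FeCl2/citric acid plus 11β-PGE2. PGE2 measured by solid-phase extraction and RP-HPLC.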

In another experiment the target is T2, Prostaglandin E synthase (Homo sapiens, UniProt O14684).
T2 sequence (O14684 whole entry): T1 sequence (whole entry)
Description: Inhibition of mPGES-1 in microsomes isolated from IL-1beta-stimulated human A549 cells using PGH2 as substrate preincubated for 15 mins followed by substrate addition measured after 1 min by RP-HPLC method. It is filed as cell-free. In outline: as §1

On to `O=C(Oc1ccc2c(c1)C(=O)c1nc3nonc3nc1-2)c1ccccc1`, for which the inhibition in experiment [1] was found to be 85%. On Prostaglandin E synthase, this compound registered an IC50 of 2.4 µM. In experiment [1], `O=C(Oc1ccc2c(c1)-c1nc3nonc3nc1C2=O)c1ccccc1` showed an inhibition of 70%. 2.4 µM corresponded to half-maximal inhibition against Prostaglandin E synthase (IC50). For `O=C1c2cc(O)ccc2-c2nc3nonc3nc21`, in experiment [1], the inhibition was found to be 15%. For `O=C1c2ccc(O)cc2-c2nc3nonc3nc21`, the inhibition in experiment [1] was found to be 30%. On the same count and under the same terms, to `CC(=O)O/N=C1\C=Cc2c(no[n+]2[O-])C1=O` belongs 20%. On to `O=C(Oc1cccc2c1C(=O)c1nc3nonc3nc1-2)c1ccccc1`, for which, in experiment [1], the inhibition came out at 70%. Further, half-maximal inhibition against Prostaglandin E synthase (IC50) required 4.6 µM. In experiment [1], `O=C1c2ccccc2-c2nc3nonc3nc21` showed an inhibition of 30%. As for `O=C1c2nc3nonc3nc2-c2cccc(O)c21`, in experiment [1], the inhibition worked out at 5%.

The record behind these values is ChEMBL document CHEMBL4041473, “Identification of novel microsomal prostaglandin E2 synthase-1 (mPGES-1) lead inhibitors from Fragment Virtual Screening” (Eur J Med Chem, 2017).
